Data reported in ChEMBL document CHEMBL3272036, “Reactions of 2-acyloxyisobutyryl halides with nucleosides. Synthesis and biological evaluation of some 3"-acyl and 3',5'-diacyl derivatives of 1-beta-D-arabinofuranosylcytosine” (J Med Chem, 1976).
In brackets after ≈: the same amount, converted by molar mass. Activity calls are given as the source filed them. No cut-off for these calls is given here.

How the values were obtained:
L1210 [1] = assay: Antitumor activity against mouse L1210 cells allografted in BDF1 mouse assessed as increase in life span at 500 mg/kg, ip administered as single dose relative to vehicle-treated control; format: functional; conditions: route intraperitoneal
Summary of the method: (§1)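 Single intraperitoneal injection given 24 h after the leukemic cells were introduced, at 100, 200, 500 or 1000 mg/kg. Read-out is % increase in life span (ILS), with the count of 30-day survivors per group recorded (group sizes 7–8 mice).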

HeLa = assay: Cytotoxicity against human HeLa cells after 48 hrs by Coulter counter analysis; format: functional; conditions: read-out: ED50 (the source's name)
L1210 [2] = assay: Antitumor activity against mouse L1210 cells allografted in BDF1 mouse assessed as survival at 200 mg/kg, ip administered as single dose measured on day 30 relative to vehicle-treated control; format: functional, organism-based; set-up: dose 200 mg/kg
Summary of the method: (§2)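 Leukemic L1210 cells were introduced into mice. Each compound was then given as a single intraperitoneal injection 24 h later. Activity is expressed as % increase in life span (ILS), with the count of 30-day survivors per group. Doses tested were 100, 200, 500 and 1000 mg/kg.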

Vaccinia virus = assay: Antiviral activity against Vaccinia virus IHD infected in African green monkey BGM cells assessed as plaque reduction measured on day 5 by disk diffusion assay; format: functional; conditions: Orthopoxvirus vaccinia, 120 h, read-out: ED50 (the source's name)
L1210 [3] = assay: Antitumor activity against mouse L1210 cells allografted in BDF1 mouse assessed as survival at 500 mg/kg, ip administered as single dose measured on day 30 relative to vehicle-treated control; format: functional, organism-based; set-up: dose 500 mg/kg; summary of the method: as §2
Herpesviridae sp. = assay: Antiviral activity against Herpes Simplex virus HF infected in African green monkey BGM cells assessed as plaque reduction measured on day 5 by disk diffusion assay; format: functional; conditions: 120 h, read-out: ED50 (the source's name)
L1210 [4] = assay: Antitumor activity against mouse L1210 cells allografted in BDF1 mouse assessed as increase in life span at 200 mg/kg, ip administered as single dose relative to vehicle-treated control; format: functional; conditions: route intraperitoneal; summary of the method: as §1
L1210 [5] = assay: Antitumor activity against mouse L1210 cells allografted in BDF1 mouse assessed as increase in life span at 100 mg/kg, ip administered as single dose relative to vehicle-treated control; format: functional; conditions: route intraperitoneal; summary of the method: as §1
L1210 [6] = assay: Antitumor activity against mouse L1210 cells allografted in BDF1 mouse assessed as survival at 100 mg/kg, ip administered as single dose measured on day 30 relative to vehicle-treated control; format: functional, organism-based; set-up: dose 100 mg/kg; summary of the method: as §2
L1210 [7] = assay: Antitumor activity against mouse L1210 cells allografted in ip dosed mouse administered as single dose relative to vehicle-treated control; format: functional; summary of the method: as §2
L1210 [8] = assay: Chemotherapeutic index, ratio of ILSmax for antitumor activity against mouse L1210 cells allografted in BDF1 mouse to ILS30 for antitumor activity against mouse L1210 cells allografted in BDF1 mouse; format: functional
Summary of the method: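 Dose-response curves were determined in L1210-bearing mice, each receiving a single ip injection 24 h after leukemic cell introduction. Chemotherapeutic index = the dose producing maximum % ILS divided by the dose giving 30% ILS.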

L1210 [9] = assay: Antitumor activity against mouse L1210 cells allografted in BDF1 mouse assessed as survival at 1000 mg/kg, ip administered as single dose measured on day 30 relative to vehicle-treated control; format: functional, organism-based; set-up: dose 1000 mg/kg; summary of the method: as §2
L1210 [10] = assay: Antitumor activity against mouse L1210 cells allografted in BDF1 mouse assessed as increase in life span at 1000 mg/kg, ip administered as single dose relative to vehicle-treated control; format: functional; conditions: route intraperitoneal; summary of the method: as §1
L1210 [11] = assay: Antitumor activity against mouse L1210 cells allografted in BDF1 mouse assessed as survival at 50 mg/kg, ip administered as single dose measured on day 30 relative to vehicle-treated control; format: functional, organism-based; set-up: dose 50 mg/kg

SMILES | ILS at 500 mg/kg (L1210 [1]) [%] | EC50 (HeLa) [µg/mL] | Activity (L1210 [2]) | EC50 (Vaccinia virus) [nM] | Activity (L1210 [3]) | EC50 (Herpesviridae sp.) [nM] | ILS at 200 mg/kg (L1210 [4]) [%] | ILS at 100 mg/kg (L1210 [5]) [%] | Activity (L1210 [6]) | ILS30 (L1210 [7]) [mg/kg] | ILSmax (L1210 [7]) [mg/kg] | Ratio (L1210 [8]) | Activity (L1210 [9]) | ILS at 1000 mg/kg (L1210 [10]) [%] | Activity (L1210 [11])
CCCC(=O)O[C@H]1[C@H](O)[C@H](n2ccc(N)nc2=O)O[C@@H]1CO | 22 | 0.11 (≈ 0.351 µM) | inactive | 1200 | inactive | 2800 | 13 |  |  |  |  |  |  |  | 
CCCCCCCCCCCCCCCC(=O)OC[C@H]1O[C@@H](n2ccc(N)nc2=O)[C@@H](O)[C@@H]1O | -40 | 0.08 (≈ 0.166 µM) |  | 300 | inactive | 1140 | > 224 | > 257 | Active | 2 | 150 | 75 |  |  | 
CCCCCCCCCCCCCCCC(=O)O[C@H]1[C@H](O)[C@H](n2ccc(N)nc2=O)O[C@@H]1CO | -20 | 0.24 (≈ 0.498 µM) | Active | 140 | inactive | 670 | > 295 | > 295 | Active | 1 | 200 | 200 | inactive | -19 | 
CCCCCCCC/C=C\CCCCCCCC(=O)OC[C@H]1O[C@@H](n2ccc(N)nc2=O)[C@@H](O)[C@@H]1OC(=O)CCCCCCC/C=C\CCCCCCCC.Cl |  | 1.1 |  | 17500 |  | > 30000 | > 190 | 70 |  |  |  |  |  |  | inactive
CCCCCCCCCC(=O)O[C@H]1[C@H](O)[C@H](n2ccc(N)nc2=O)O[C@@H]1CO | > 161 | 0.09 (≈ 0.226 µM) |  | 100 |  | 340 | > 224 | > 241 |  | 5 | 150 | 30 | inactive | -23 | 
CCCCCCCCCC(=O)OC[C@H]1O[C@@H](n2ccc(N)nc2=O)[C@@H](O)[C@@H]1O | > 122 | 0.1 (≈ 0.252 µM) |  | 180 |  | 860 | > 114 | 59 | inactive | 20 | 500 | 25 |  | -45 | 
CCCCCCCC/C=C\CCCCCCCCCCCC(=O)O[C@H]1[C@H](O)[C@H](n2ccc(N)nc2=O)O[C@@H]1CO | -34 | 0.16 (≈ 0.284 µM) | Active | 17500 | inactive | > 30000 | > 280 | > 280 | Active |  |  |  | inactive |  | 
CCCCCCCCCCC(=O)OC[C@H]1O[C@@H](n2ccc(N)nc2=O)[C@@H](O)[C@@H]1OC(=O)CCCCCCCCCC | 117 | 0.4 (≈ 0.69 µM) | inactive | 300 | Active | 780 | > 300 | > 280 |  |  |  |  |  |  | 
CCCCCCCCCCCCCC(=O)O[C@H]1[C@H](O)[C@H](n2ccc(N)nc2=O)O[C@@H]1CO | -21 | 0.08 (≈ 0.176 µM) | Active | 180 | inactive | 640 | > 284 | > 266 |  |  |  |  | inactive | -23 | 
CCCCCCCCCCCCCCCCCCCCCC(=O)OC[C@H]1O[C@@H](n2ccc(N)nc2=O)[C@@H](O)[C@@H]1O | > 295 | 0.04 (≈ 0.0707 µM) | Active | 450 | Active | 12000 | > 295 | > 228 |  | 1 | 500 | 500 | inactive | 45 | 
CCCCCCCCCCCCCCCCCCCC(=O)O[C@H]1[C@H](O)[C@H](n2ccc(N)nc2=O)O[C@@H]1CO | > 274 | 0.1 (≈ 0.186 µM) | inactive | > 30000 |  | > 30000 | 164 | 91 | inactive |  |  |  | Active | > 295 | 
CC(=O)O[C@H]1[C@H](O)[C@H](n2ccc(N)nc2=O)O[C@@H]1CO | 20 | 0.14 (≈ 0.491 µM) | inactive | 580 | inactive | 1450 | 19 | 14 | inactive |  |  |  |  |  | 
CCCCCCCCCCCCCCCCCCCCCC(=O)O[C@H]1[C@H](O)[C@H](n2ccc(N)nc2=O)O[C@@H]1CO |  | 1.1 (≈ 1.94 µM) |  | > 30000 |  | > 30000 | > 215 | > 200 |  | 2 | 2000 | 1000 | Active | > 240 | 
CCCCCCCC(=O)O[C@H]1[C@H](O)[C@H](n2ccc(N)nc2=O)O[C@@H]1CO | 37 | 0.1 (≈ 0.271 µM) | inactive | 110 | inactive | 640 | 48 | 34 | inactive |  |  |  | inactive | 11 | 
Nc1ccn([C@@H]2O[C@H](CO)[C@@H](O)[C@@H]2O)c(=O)n1 [CYTARABINE] | 16 | 0.05 (≈ 0.206 µM) | inactive | 70 | inactive | 160 | 7 | 8 | inactive |  |  |  | inactive | 34 | 
